Test results reported in ChEMBL document CHEMBL4680118, “Cerpegin-derived furo[3,4-c]pyridine-3,4(1H,5H)-diones enhance cellular response to interferons by de novo pyrimidine biosynthesis inhibition” (Eur J Med Chem, 2020).
The source made the active and inactive calls. The calls are words filed in the database; no cut-off is given here.

Legend:
[1] = molecular target: T1, Dihydroorotate dehydrogenase (quinone), mitochondrial (Homo sapiens, UniProt Q02127); test: Inhibition of DHODH in human HEK293 cells transfected with ISRE-luciferase reporter gene assessed as increase in 30 IU/ml IFN-alpha stimulated MX2 mRNA expression at 80 uM measured after 16 hrs by RT-qPCR analysis relative to control; format: cell-based
T1 sequence (Q02127 whole entry): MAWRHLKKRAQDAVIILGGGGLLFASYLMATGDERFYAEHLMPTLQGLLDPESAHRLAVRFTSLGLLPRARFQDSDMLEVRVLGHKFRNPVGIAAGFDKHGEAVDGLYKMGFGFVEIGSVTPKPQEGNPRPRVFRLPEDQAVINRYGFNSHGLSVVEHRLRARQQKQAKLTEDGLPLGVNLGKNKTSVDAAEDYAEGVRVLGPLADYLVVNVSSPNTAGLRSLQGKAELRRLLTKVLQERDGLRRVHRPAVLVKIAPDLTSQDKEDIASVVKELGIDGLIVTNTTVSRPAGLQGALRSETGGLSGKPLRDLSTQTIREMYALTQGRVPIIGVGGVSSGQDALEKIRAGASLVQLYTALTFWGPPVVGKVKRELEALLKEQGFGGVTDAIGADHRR
Outline: (§1)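 ISRE-Luc HEK cells co-treated with increasing IFN-α concentrations and DMSO or compound (80 µM) for 16 h. Total RNA extracted from 2×10^5 cells with DNase step; qPCR 35 cycles. CT values normalized to RPL13A and unstimulated controls (2^-ΔΔCT), expressed as fold change versus DMSO alone. Three independent experiments; two-way ANOVA with Bonferroni.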

[2] = molecular target: T1, Dihydroorotate dehydrogenase (quinone), mitochondrial; test: Inhibition of DHODH in human HEK293 cells transfected with ISRE-luciferase reporter gene assessed as increase in 30 IU/ml IFN-alpha stimulated IFIT2 mRNA expression at 80 uM measured after 16 hrs by RT-qPCR analysis relative to control; format: cell-based; outline: as §1
[3] = molecular target: T1, Dihydroorotate dehydrogenase (quinone), mitochondrial; test: Inhibition of DHODH in human HEK-293 cells transfected with ISRE-luciferase reporter gene assessed as increase in IFN-alpha mediated cellular response after 24 hrs by luciferase reporter gene assay; conditions: read-out: EC50
[4] = molecular target: T1, Dihydroorotate dehydrogenase (quinone), mitochondrial; test: Inhibition of DHODH in human HEK293 cells transfected with ISRE-luciferase reporter gene assessed as increase in 250 IU/ml IFN-alpha stimulated IFIT1 mRNA expression at 80 uM measured after 16 hrs by RT-qPCR analysis relative to control; format: cell-based; outline: as §1
[5] = molecular target: T1, Dihydroorotate dehydrogenase (quinone), mitochondrial; test: Inhibition of DHODH in human HEK-293 cells transfected with ISRE-luciferase reporter gene assessed as increase in 150 IU/ml IFN-alpha mediated cellular response at 80 uM in presence of P300/CBP measured after 24 hrs by luciferase reporter gene assay; format: cell-based; conditions: HEK293
Outline: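 ISRE-Luc HEK-293 cells given IFN-α (150 IU/ml) alone or with test compound (80 µM), with or without the MRE11 inhibitor mirin, ATR inhibitor AZD6738, CHK1 inhibitor PF477736 or P300/CBP inhibitor C636. Firefly luciferase read 24 h later, normalized to IFN-α alone. Means ± SD of at least three independent experiments.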

[6] = molecular target: T1, Dihydroorotate dehydrogenase (quinone), mitochondrial; test: Inhibition of DHODH in human HEK293 cells transfected with ISRE-luciferase reporter gene assessed as increase in 250 IU/ml IFN-alpha stimulated IFIT2 mRNA expression at 80 uM measured after 16 hrs by RT-qPCR analysis relative to control; format: cell-based; outline: as §1
[7] = molecular target: T1, Dihydroorotate dehydrogenase (quinone), mitochondrial; test: Inhibition of DHODH in human HEK293 cells transfected with ISRE-luciferase reporter gene assessed as increase in 30 IU/ml IFN-alpha stimulated IFITM3 mRNA expression at 80 uM measured after 16 hrs by RT-qPCR analysis relative to control; format: cell-based; outline: as §1
[8] = molecular target: T1, Dihydroorotate dehydrogenase (quinone), mitochondrial; test: Inhibition of DHODH in human HEK293 cells transfected with ISRE-luciferase reporter gene assessed as increase in 60 IU/ml IFN-alpha stimulated IFIT3 mRNA expression at 80 uM measured after 16 hrs by RT-qPCR analysis relative to control; format: cell-based; outline: as §1
[9] = molecular target: T1, Dihydroorotate dehydrogenase (quinone), mitochondrial; test: Inhibition of DHODH in human HEK293 cells assessed as increase in 250 IU/ml IFN-alpha stimulated ISG15 mRNA expression at 80 uM measured after 16 hrs by RT-qPCR analysis relative to control; format: cell-based; outline: as §1
[10] = molecular target: T1, Dihydroorotate dehydrogenase (quinone), mitochondrial; test: Inhibition of DHODH in human HEK293 cells transfected with ISRE-luciferase reporter gene assessed as increase in 250 IU/ml IFN-alpha stimulated IFIT3 mRNA expression at 80 uM measured after 16 hrs by RT-qPCR analysis relative to control; format: cell-based; outline: as §1
[11] = molecular target: T1, Dihydroorotate dehydrogenase (quinone), mitochondrial; test: Inhibition of DHODH in human HEK293 cells transfected with ISRE-luciferase reporter gene assessed as increase in 30 IU/ml IFN-alpha stimulated DDX58 mRNA expression at 80 uM measured after 16 hrs by RT-qPCR analysis relative to control; format: cell-based; outline: as §1
[12] = molecular target: T1, Dihydroorotate dehydrogenase (quinone), mitochondrial; test: Inhibition of DHODH in human HEK293 cells transfected with ISRE-luciferase reporter gene assessed as increase in 30 IU/ml IFN-alpha stimulated IFIT5 mRNA expression at 80 uM measured after 16 hrs by RT-qPCR analysis relative to control; format: cell-based; outline: as §1
[13] = molecular target: T1, Dihydroorotate dehydrogenase (quinone), mitochondrial; test: Inhibition of DHODH in human HEK293 cells transfected with ISRE-luciferase reporter gene assessed as increase in 30 IU/ml IFN-alpha stimulated […] mRNA expression at 80 uM measured after 16 hrs by RT-qPCR analysis relative to control; format: cell-based; outline: as §1
[14] = molecular target: T1, Dihydroorotate dehydrogenase (quinone), mitochondrial; test: Inhibition of DHODH in human HEK293 cells transfected with ISRE-luciferase reporter gene assessed as increase in 125 IU/ml IFN-alpha stimulated PML mRNA expression at 80 uM measured after 16 hrs by RT-qPCR analysis relative to control; format: cell-based; outline: as §1
[15] = molecular target: T1, Dihydroorotate dehydrogenase (quinone), mitochondrial; test: Inhibition of DHODH in human HEK293 cells assessed as increase in 250 IU/ml IFN-alpha stimulated DDX58 mRNA expression at 80 uM measured after 16 hrs by RT-qPCR analysis relative to control; format: cell-based; outline: as §1
[16] = molecular target: T1, Dihydroorotate dehydrogenase (quinone), mitochondrial; test: Inhibition of DHODH in human HEK-293 cells transfected with ISRE-luciferase reporter gene assessed as increase in IFN-alpha mediated cellular response at 6 to 178 uM after 24 hrs by luciferase reporter gene assay; format: cell-based; conditions: HEK293, dose 6-178 µM
[17] = molecular target: T1, Dihydroorotate dehydrogenase (quinone), mitochondrial; test: Inhibition of DHODH in human HEK293 cells assessed as increase in gammaH2AX phosphorylation measured after 24 hrs by immunostaining based flow cytometry; format: cell-based
Outline: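 Cells treated 24 h with compound (80 µM), harvested, trypsinized, fixed 30 min in 4% PFA, permeabilized 5 min. Stained with anti-γH2AX mouse monoclonal (1/400) or isotype control, 45 min at 4°C, then Alexa Fluor 488 anti-mouse secondary (1/500) 45 min at 4°C. Analysed by flow cytometry; means ± SD of three independent experiments.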

[18] = molecular target: T1, Dihydroorotate dehydrogenase (quinone), mitochondrial; test: Inhibition of DHODH in human HEK293 cells transfected with ISRE-luciferase reporter gene assessed as increase in 30 IU/ml IFN-alpha stimulated ISG15 mRNA expression at 80 uM measured after 16 hrs by RT-qPCR analysis relative to control; format: cell-based; outline: as §1
[19] = molecular target: T1, Dihydroorotate dehydrogenase (quinone), mitochondrial; test: Inhibition of DHODH in human HEK293 cells transfected with ISRE-luciferase reporter gene assessed as increase in 60 IU/ml IFN-alpha stimulated DDX58 mRNA expression at 80 uM measured after 16 hrs by RT-qPCR analysis relative to control; format: cell-based; outline: as §1
[20] = molecular target: T1, Dihydroorotate dehydrogenase (quinone), mitochondrial; test: Inhibition of DHODH in human HEK293 cells assessed as increase in 125 IU/ml IFN-alpha stimulated ISG15 mRNA expression at 80 uM measured after 16 hrs by RT-qPCR analysis relative to control; format: cell-based; outline: as §1

fold change (FC) [1]: 7 | fold change (FC) [2]: 26 | EC50 [3]: 44 µM | fold change (FC) [4]: 145 | Activity [5]: inactive | fold change (FC) [6]: 165 | fold change (FC) [7]: 6 | fold change (FC) [8]: 69 | fold change (FC) [9]: 226 | fold change (FC) [10]: 129 | fold change (FC) [11]: 16 | fold change (FC) [12]: 3 | fold change (FC) [13]: 44 | fold change (FC) [14]: 5 | fold change (FC) [15]: 38 | Activity [16]: Active | Activity [17]: Active | fold change (FC) [18]: 21 | fold change (FC) [19]: 23 | fold change (FC) [20]: 200
SMILES: O=C1OC2(CCCCC2)c2ccn(C3CC3)c(=O)c21
